Measured values: ChEMBL document CHEMBL1134315 (J Med Chem, 2001)

Key:
[1] = molecular target: Transient receptor potential cation channel subfamily V member 1 (Rattus norvegicus, UniProt O35433); assay: Binding affinity to vanilloid VR1 receptor using [3H]resiniferatoxin ([3H]-RTX) in rat spinal cord membranes; assay type: cell membranes, Membrane
Method in brief: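 Radioligand displacement binding used these systems: CB1, rat cerebellum membranes with [3H]WIN55212-2; CB2, HEK293EBNA cells transfected with the human CB2 receptor, with [3H]CP55940; VR1, rat spinal cord membranes with [3H]RTX. Ki values come from two independent experiments, each run in triplicate, and are reported as mean ± standard error.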

[2] = tested on: U-937; assay: Ability to inhibit [3H]anandamide uptake in human lymphoma U937 cells; assay type: functional, cell-based
Method in brief: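 IC50 values come from three independent experiments, each run in triplicate, and are reported as mean ± standard error.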

[3] = molecular target: Cannabinoid receptor 2 (Homo sapiens, UniProt P34972); assay: Binding affinity to human CB2 cannabinoid receptor using [3H]CP-55940 in HEK293 EBNA transfected cells; assay type: cell-based
[4] = molecular target: Cannabinoid receptor 1 (Rattus norvegicus, UniProt P20272); assay: Binding affinity to CB1 cannabinoid receptor using [3H]WIN-55212-2 in rat cerebellum membranes; assay type: cell membranes, Membrane
[5] = tested on: U-937; assay: Ability to inhibit [3H]anandamide uptake in human lymphoma U937 cells; inactive; assay type: functional, cell-based

Sequence of Cannabinoid receptor 1 (P20272 whole entry): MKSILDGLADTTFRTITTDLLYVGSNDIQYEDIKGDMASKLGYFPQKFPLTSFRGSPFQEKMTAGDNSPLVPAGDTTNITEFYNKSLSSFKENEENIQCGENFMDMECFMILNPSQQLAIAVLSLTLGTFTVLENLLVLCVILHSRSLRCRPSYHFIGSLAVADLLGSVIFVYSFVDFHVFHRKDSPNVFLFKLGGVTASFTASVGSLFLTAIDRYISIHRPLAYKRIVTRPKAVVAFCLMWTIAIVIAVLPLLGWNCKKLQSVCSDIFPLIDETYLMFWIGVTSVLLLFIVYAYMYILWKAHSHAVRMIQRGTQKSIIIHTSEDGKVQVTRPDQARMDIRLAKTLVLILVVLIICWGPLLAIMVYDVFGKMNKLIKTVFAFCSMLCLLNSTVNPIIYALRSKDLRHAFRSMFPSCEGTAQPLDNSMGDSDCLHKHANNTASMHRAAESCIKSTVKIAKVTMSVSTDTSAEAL
Sequence of Transient receptor potential cation channel subfamily V member 1 (O35433 whole entry): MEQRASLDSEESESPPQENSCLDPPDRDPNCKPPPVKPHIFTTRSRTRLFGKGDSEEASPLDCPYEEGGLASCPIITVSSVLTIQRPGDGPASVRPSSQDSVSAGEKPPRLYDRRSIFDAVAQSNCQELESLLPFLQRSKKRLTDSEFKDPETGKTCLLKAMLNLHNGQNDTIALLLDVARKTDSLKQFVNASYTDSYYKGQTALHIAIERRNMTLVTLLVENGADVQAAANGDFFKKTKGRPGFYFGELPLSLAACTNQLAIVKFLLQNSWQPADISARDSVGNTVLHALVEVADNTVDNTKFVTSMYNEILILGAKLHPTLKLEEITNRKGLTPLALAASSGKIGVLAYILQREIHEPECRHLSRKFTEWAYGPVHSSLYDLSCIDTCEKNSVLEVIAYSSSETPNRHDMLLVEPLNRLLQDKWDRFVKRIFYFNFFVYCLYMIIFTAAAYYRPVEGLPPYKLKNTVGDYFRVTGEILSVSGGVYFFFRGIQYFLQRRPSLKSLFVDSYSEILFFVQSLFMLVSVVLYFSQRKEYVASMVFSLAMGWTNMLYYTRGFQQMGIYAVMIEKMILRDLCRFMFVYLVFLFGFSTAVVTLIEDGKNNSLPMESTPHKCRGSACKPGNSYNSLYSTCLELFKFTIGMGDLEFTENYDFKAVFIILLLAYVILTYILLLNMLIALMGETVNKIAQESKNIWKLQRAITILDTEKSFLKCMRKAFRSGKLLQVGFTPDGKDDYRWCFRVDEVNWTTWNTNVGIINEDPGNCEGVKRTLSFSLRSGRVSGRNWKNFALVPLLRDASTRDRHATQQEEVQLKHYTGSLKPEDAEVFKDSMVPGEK
Sequence of Cannabinoid receptor 2 (P34972 whole entry): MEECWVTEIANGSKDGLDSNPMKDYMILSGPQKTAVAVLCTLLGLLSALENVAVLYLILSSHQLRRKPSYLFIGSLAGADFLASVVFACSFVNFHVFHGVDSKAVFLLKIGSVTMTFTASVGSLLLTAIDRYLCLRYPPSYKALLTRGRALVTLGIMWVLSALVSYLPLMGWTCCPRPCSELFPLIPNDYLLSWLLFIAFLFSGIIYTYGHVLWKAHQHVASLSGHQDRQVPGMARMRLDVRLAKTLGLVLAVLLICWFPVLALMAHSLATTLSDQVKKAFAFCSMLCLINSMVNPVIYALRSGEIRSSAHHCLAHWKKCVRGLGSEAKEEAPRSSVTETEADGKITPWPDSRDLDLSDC

SMILES | Ki [1] [nM] | IC50 [2] [nM] | Ki [3] [nM] | Ki [4] [nM] | IC50 [5]
CCCCC/C=C\C/C=C\C/C=C\C/C=C\CCCC(=O)OCc1ccsc1 | > 5000 | 3000 | > 1000 | > 1000 | –
CCCCC/C=C\C/C=C\C/C=C\C/C=C\CCCC(=O)NCC1CCCO1 (configuration not stated) | > 5000 | 8000 | > 1000 | > 1000 | –
CCCCC/C=C\C/C=C\C/C=C\C/C=C\CCCC(=O)OCC1CCCO1 (configuration not stated) | > 5000 | 18000 | > 1000 | > 1000 | –
CCCCC/C=C\C/C=C\C/C=C\C/C=C\CCCC(=O)OCC1CCOC1 (configuration not stated) | > 5000 | – | > 1000 | – | –
CCCCC/C=C\C/C=C\C/C=C\C/C=C\CCCC(=O)OCc1ccoc1 | < 5000 | 14000 | > 1000 | > 1000 | –
CCCCC/C=C\C/C=C\C/C=C\C/C=C\CCCC(=O)OCc1cccs1 | > 5000 | – | > 1000 | > 1000 | Not Active
CCCCC/C=C\C/C=C\C/C=C\C/C=C\CCCC(=O)OCc1ccco1 | > 5000 | 24000 | > 1000 | > 1000 | –
CCCCC/C=C\C/C=C\C/C=C\C/C=C\CCCC(=O)NCc1ccco1 | < 5000 | 5000 | > 1000 | > 1000 | –
CCCCC/C=C\C/C=C\C/C=C\C/C=C\CCCC(=O)Nc1ccc(O)cc1 | > 5000 | 4000 | > 1000 | > 1000 | –
CCCCC/C=C\C/C=C\C/C=C\C/C=C\CCCC(=O)NCc1cccn1C | > 5000 | 5000 | 70 | 124 | –
CCCCC/C=C\C/C=C\C/C=C\C/C=C\CCCC(=O)NCc1cccs1 | > 5000 | 5700 | > 1000 | > 1000 | –
CCCCC/C=C\C/C=C\C/C=C\C/C=C\CCCC(=O)NCc1ccoc1 | > 5000 | 800 | 67 | > 1000 | –
CCCCC/C=C\C/C=C\C/C=C\C/C=C\CCCC(=O)NCCO [ANANDAMIDE] | 169 | – | – | – | –
